In ChEMBL document CHEMBL3045496, “Antifeedant activity of ethanolic extract from Flourensia oolepis and isolation of pinocembrin as its active principle compound” (2009):
Active and inactive are the calls of the source. The rule behind the calls is not given here.

Experiments:
Spodoptera litura = test: Antifeedant activity against third-instar Spodoptera litura assessed per cm2 leaf disk; assay type: functional
Epilachna [1] = test: Antifeedant activity against third-instar Epilachna paenulata measured assessed per cm2 leaf disk; assay type: functional
Epilachna [2] = test: Antifeedant activity against third-instar Epilachna paenulata measured assessed per cm2 leaf disk after 24 hr by leaf disk choice test; assay type: functional
How it was run: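 Two Cucurbita maxima seedling cotyledons in a Petri dish under a glass disk with two 1 cm2 holes: one solvent-treated, one solvent-control. A single larva is placed equidistant between them and feeds for 24 h. Area eaten is estimated visually by quarters, always by the same operator. AI% = [1−(T/C)]×100; means of 10 replicates.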

Xanthogaleruca luteola [3] = test: Antifeedant activity against adult Xanthogaleruca luteola assessed per cm2 leaf disk after 24 hr by leaf-disk choice test
Epilachna [4] = test: Antifeedant activity against third-instar Epilachna paenulata measured at 1 ug/cm2 leaf disk after 24 hr by leaf disk choice test relative to control; assay type: functional
Epilachna [5] = test: Antifeedant activity against third-instar Epilachna paenulata measured at 50 ug/cm2 leaf disk after 24 hr by leaf-disk choice test relative to control; assay type: functional
Epilachna [6] = test: Antifeedant activity against third-instar Epilachna paenulata measured at 100 ug/cm2 leaf disk after 24 hr by leaf-disk choice test relative to control; assay type: functional
Spodoptera frugiperda [7] = test: Antifeedant activity against third-instar Spodoptera frugiperda (fall armyworm) measured at 5 ug/cm2 leaf disk after 3 to 4 hr by leaf-disk choice test relative to control; assay type: functional
How it was run: (§1)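 Two-choice leaf-disk assay with third-instar larvae collected in the field and kept on pumpkin for 2–3 days beforehand. Treated and solvent-control 1 cm2 disks of C. maxima cotyledon are offered together, and the area of each consumed (0–100%) is scored visually by quarters by the same operator. AI% = [1−(T/C)]×100; means of 10 replicates.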

Xanthogaleruca luteola [8] = test: Antifeedant activity against adult Xanthogaleruca luteola measured at 5 ug/cm2 leaf disk after 24 hr by leaf-disk choice test relative to control
Xanthogaleruca luteola [9] = test: Antifeedant activity against adult Xanthogaleruca luteola measured at 50 ug/cm2 leaf disk after 24 hr by leaf-disk choice test relative to control
Spodoptera frugiperda [10] = test: Antifeedant activity against third-instar Spodoptera frugiperda (fall armyworm) measured at 50 ug/cm2 leaf disk after 3 to 4 hr by leaf-disk choice test relative to control; assay type: functional; how it was run: as §1
Spodoptera frugiperda [11] = test: Antifeedant activity against third-instar Spodoptera frugiperda (fall armyworm) measured at 10 ug/cm2 leaf disk after 3 to 4 hr by leaf-disk choice test relative to control; assay type: functional; how it was run: as §1
Xanthogaleruca luteola [12] = test: Antifeedant activity against adult Xanthogaleruca luteola measured at 1 ug/cm2 leaf disk after 24 hr by leaf-disk choice test relative to control
Xanthogaleruca luteola [13] = test: Antifeedant activity against adult Xanthogaleruca luteola measured at 100 ug/cm2 leaf disk after 24 hr by leaf-disk choice test relative to control
Spodoptera frugiperda [14] = test: Antifeedant activity against third-instar Spodoptera frugiperda (fall armyworm) measured at 100 ug/cm2 leaf disk after 3 to 4 hr by leaf-disk choice test relative to control; assay type: functional; how it was run: as §1
Spodoptera frugiperda [15] = test: Antifeedant activity against third-instar Spodoptera frugiperda (fall armyworm) assessed per cm2 leaf disk after 3 to 4 hr by leaf-disk choice test; assay type: functional
Xanthogaleruca luteola [16] = test: Antifeedant activity against adult Xanthogaleruca luteola measured at 10 ug/cm2 leaf disk after 24 hr by leaf-disk choice test relative to control
Epilachna [17] = test: Antifeedant activity against third-instar Epilachna paenulata measured at 10 ug/cm2 leaf disk after 24 hr by leaf-disk choice test relative to control; assay type: functional
Epilachna [18] = test: Antifeedant activity against third-instar Epilachna paenulata measured at 5 ug/cm2 leaf disk after 24 hr by leaf-disk choice test relative to control; assay type: functional

Molecule `COc1c(OC)c(O)c2c(=O)c(OC)c(-c3ccccc3)oc2c1OC` has an ED50 (Spodoptera litura) of 7.16 µg.

With `COc1ccc(-c2oc3c(OC)c(OC)c(OC)c(O)c3c(=O)c2OC)cc1` [5-HYDROXYAURANETIN] the ED50 (Spodoptera litura) was 42.8 µg.

`C[C@@H]1CC[C@H]2[C@@H](C)C(=O)O[C@@H]3O[C@@]4(C)CC[C@@H]1[C@]32OO4` [ARTEMISININ] showed an ED50 (Epilachna [1]) of 14.7 µg.

`C/C=C(\C)C(=O)O[C@H]1C[C@@H](OC(C)=O)[C@@]2(C(=O)OC)CO[C@H]3[C@@H](O)[C@@](C)([C@]45O[C@@]4(C)[C@@H]4C[C@H]5O[C@@H]5OC=C[C@@]54O)[C@H]4[C@]1(CO[C@]4(O)C(=O)OC)[C@@H]32` [AZADIRACHTIN A] showed an ED50 (Epilachna [2]) of 0.59 µg.

With `Oc1cc(O)c2c(c1)OC(c1ccc(O)c(O)c1)C(O)C2` (configuration not stated) [CATECHIN] the ED50 (Xanthogaleruca luteola [3]) was 50.22 µg and the ED50 (Epilachna [2]) was 47.6 µg.

`O=c1cc(-c2ccccc2)oc2cc(O)cc(O)c12` [CHRYSIN] gave an ED50 (Spodoptera litura) of 635 µg.

Work on `O=c1cc(-c2ccccc2)oc2ccccc12` [FLAVONE] yielded an ED50 (Spodoptera litura) of 24.6 µg.

In the case of `CC(=O)O[C@@H]1C[C@H](O)[C@@]23COC(O)[C@]1(C)[C@@H]2C[C@@H](O)[C@]1(C)[C@@H]3[C@H](O)C(=O)[C@@]2(C)[C@H](c3ccoc3)C[C@H]3O[C@@]312` (some centres not stated) [MELIARTENIN], the ED50 (Epilachna [1]) is reported as 0.8 µg.

In the case of `O=C1C[C@@H](c2ccc(O)cc2)Oc2cc(O)cc(O)c21` [NARINGENIN], the ED50 (Epilachna [2]) is reported as 160.15 µg.

For `O=C1C[C@@H](c2ccccc2)Oc2cc(O)cc(O)c21` [PINOCEMBRIN], the ED50 (Xanthogaleruca luteola [3]) was 6.13 µg, the AFI (Epilachna [4]) was 12% and the AFI (Epilachna [5]) was 90%. It also gave an AFI (Epilachna [6]) of 99.1%, an AFI (Spodoptera frugiperda [7]) of 21% and an AFI (Xanthogaleruca luteola [8]) of 62%. The AFI (Xanthogaleruca luteola [9]) was 94%, the AFI (Spodoptera frugiperda [10]) was 91% and the AFI (Spodoptera frugiperda [11]) was 70%. The AFI (Xanthogaleruca luteola [12]) was 0%, the AFI (Xanthogaleruca luteola [13]) was 98% and the AFI (Spodoptera frugiperda [14]) was 92%. The ED50 (Epilachna [2]) was 7.98 µg, the ED50 (Spodoptera frugiperda [15]) was 8.86 µg and the AFI (Xanthogaleruca luteola [16]) was 62%. For the same molecule, the AFI (Epilachna [17]) was 62% and the AFI (Epilachna [18]) was 21%.

`O=c1c(O)c(-c2ccc(O)c(O)c2)oc2cc(O)cc(O)c12` [QUERCETIN] was tested, and the ED50 (Xanthogaleruca luteola [3]) was 178.52 µg, the Activity (Spodoptera litura) was “inactive” and the ED50 (Epilachna [2]) was 9.26 µg.

Molecule `C=C(C)[C@H]1Cc2c(ccc3c2O[C@@H]2COc4cc(OC)c(OC)cc4[C@@H]2C3=O)O1` [ROTENONE] has an ED50 (Spodoptera litura) of 59.1 µg.

Molecule `CC(=O)O[C@@H]1C[C@H](O)[C@@]23CO[C@@H](O)[C@]1(C)[C@@H]2C[C@@H](O)[C@]1(C)[C@@H]3C(=O)[C@H](OC(C)=O)[C@@]2(C)[C@H](c3ccoc3)C[C@H]3O[C@]321` [TOOSENDANIN] has an ED50 (Epilachna [1]) of 3.69 µg.
